The values that follow come from ChEMBL document CHEMBL1142748, “The tert-butyl dimethyl silyl group as an enhancer of drug cytotoxicity against human tumor cells” (Bioorg Med Chem Lett, 2005).

Each structure is given as a SMILES string. The source made the active and inactive calls. The calls are words filed in the database; no cut-off is given here.

For one assay, the system named is HL-60. Briefly: Concentration required for Total growth inhibition of HL60 human leukemia cells. It counts as functional.
Settings: not given
In outline: (§1)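 HL60 leukemia cells were grown in 96-well format following a modified NCI protocol. Compounds in DMSO were tested in duplicate at five 10-fold dilutions, and controls received equivalent DMSO. After 48 h exposure, cells were fixed with ice-cold 80% (w/v) TCA for 60 min at 4 °C, then stained by SRB and read at OD 490 nm. Percent growth came from start versus end OD, corrected for medium-only background. GI50 and TGI were read from dose–response curves as the mean of 2–4 experiments ± SD.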
On to `COC(=O)/C=C/[C@H]1OCCC[C@@H]1O[Si](C)(C)C(C)(C)C`, for which the TGI – broadly, the concentration giving total growth inhibition – amounted to 69 µM.

In turn, `CC(C)(C)[Si](C)(C)O[C@H]1CCCO[C@@H]1/C=C\CO` displayed a TGI of 64 µM.

Molecule `COC(=O)/C=C/C[C@H]1OCCC[C@@H]1O[Si](C)(C)C(C)(C)C` returned a TGI of 77 µM.

A further assay has as its system MCF7S. Briefly: Concentration required for 50% reduction of cellular net growth of MCF-7 human breast cancer cells. The assay is classed as functional.
Settings: not given
In outline: (§2)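 MCF7 breast cancer cells were grown in 96-well format following a modified NCI protocol. Compounds in DMSO were tested in duplicate at five 10-fold dilutions, and controls received equivalent DMSO. After 48 h exposure, cells were fixed with ice-cold 50% (w/v) TCA for 60 min at 4 °C, then stained by SRB and read at OD 490 nm. Percent growth came from start versus end OD, corrected for medium background. GI50 and TGI were taken from curves as the mean of 2–4 experiments ± SD.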
Take `COC(=O)/C=C/[C@H]1OCCC[C@@H]1O[Si](C)(C)C(C)(C)C`: halving of growth (GI50) required 24 µM.

With `CC(C)(C)[Si](C)(C)O[C@H]1CCCO[C@@H]1CCO`, growth was halved (GI50) at 55 µM.

For `CC(C)(C)[Si](C)(C)O[C@H]1CCCO[C@@H]1/C=C/CO`, growth was halved (GI50) at 61 µM.

For the molecule `CC(C)(C)[Si](C)(C)OC/C=C/[C@H]1OCCC[C@@H]1O`, the GI50 (as a rule, the concentration at which growth is held to half of that of the control) is 86 µM.

Regarding `COC(=O)/C=C/C[C@H]1OCCC[C@@H]1OC(=O)c1ccccc1`, the GI50 result is “inactive”.

`CC(C)(C)[Si](C)(C)O[C@H]1CCCO[C@@H]1/C=C\CO` gave a GI50 of 6.4 µM.

The molecule `CC(C)(C)[Si](C)(C)O[C@H]1CCCO[C@@H]1CC=O` gave a GI50 of 21 µM.

As for `COC(=O)/C=C/C[C@H]1OCCC[C@@H]1O[Si](C)(C)C(C)(C)C`, the GI50 was determined as 18 µM.

`COC(=O)/C=C\[C@H]1OCCC[C@@H]1O[Si](C)(C)C(C)(C)C` displayed a GI50 of 32 µM.

On to `CC(C)(C)[Si](C)(C)O[C@H]1CCCO[C@@H]1C/C=C/CO`, for which the concentration for 50% growth inhibition (GI50) amounted to 25 µM.

The subject of another assay is HL-60. Briefly: Concentration required for 50% reduction of cellular net growth of HL60 human leukemia cells; na=no activity. The assay is classed as functional, cell-based.
Settings: not given
In outline: as §1
Consider `COC(=O)/C=C/C[C@H]1OCCC[C@@H]1OC(C)=O`, for which the GI50 result was “inactive”.

Regarding `C=CCO[C@H]1CCCO[C@@H]1CC=O`, the GI50 entry was “inactive”.

Turning to `COC(=O)/C=C/C[C@H]1OCCC[C@@H]1O`, the GI50 entry is “inactive”.

For the molecule `CC(C)(C)[Si](C)(C)OC/C=C/[C@H]1OCCC[C@@H]1O`, the GI50 entry was “inactive”.

Regarding `COC(=O)/C=C/C[C@H]1OCCC[C@@H]1OC(=O)c1ccccc1`, the GI50 result was “inactive”.

Take `CC(C)(C)[Si](C)(C)O[C@H]1CCCO[C@@H]1CC#N`: the GI50 entry is “inactive”.

For `OC/C=C/[C@H]1OCCC[C@@H]1O`, the GI50 entry is “inactive”.

Turning to `COC(=O)/C=C\[C@H]1OCCC[C@@H]1O[Si](C)(C)C(C)(C)C`, the GI50 result is “inactive”.

The next assay concerns HL-60. Briefly: Lethal concentration required for net loss in 50% of HL60 human leukemia cells. The following applies: read-out: LC50 (the source's name). The assay is classed as functional. Put shortly:
(§3)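 Modified NCI protocol with SRB read-out after 48 h drug exposure. Compounds were diluted from a DMSO stock at 400× the top final concentration, at five 10-fold dilutions in duplicate, with DMSO-matched controls. Cells were fixed with ice-cold TCA (80% w/v for HL60, 50% w/v for MCF7) for 60 min at 4 °C. OD was read at 490 nm and corrected for medium-only background. Percent growth came from OD at the start versus the end of exposure. LC50 is the concentration giving net loss of 50% of cells, from dose-response curves; values are means of 2–4 experiments.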
As for `CC(C)(C)[Si](C)(C)O[C@H]1CCCO[C@@H]1/C=C\CO`, the CC50 was determined as 88 µM.

In the next assay the test system is MCF7S. Briefly: Lethal concentration required for net loss in 50% of MCF-7 human breast cancer cells. The following applies: read-out: LC50 (the source's name). It counts as functional. In outline:
as §3
Turning to `COC(=O)/C=C/[C@H]1OCCC[C@@H]1O[Si](C)(C)C(C)(C)C`, the CC50 was 94 µM.

In the case of `CC(C)(C)[Si](C)(C)O[C@H]1CCCO[C@@H]1/C=C\CO`, the CC50 is 63 µM.

Another assay deals with MCF7S. Briefly: Concentration required for 50% reduction of cellular net growth of MCF-7 human breast cancer cells;na=no activity. The assay is classed as functional, cell-based.
Settings: not given
In outline:
as §2
With `COC(=O)/C=C/C[C@H]1OCCC[C@@H]1O`, the GI50 result is “inactive”.

`OC/C=C/[C@H]1OCCC[C@@H]1O`: the GI50 result is “inactive”.

A further assay has as its system MCF7S. Briefly: Concentration required for Total growth inhibition of MCF-7 human breast cancer cells. It counts as functional.
Settings: not given
Put shortly: as §2
As for `COC(=O)/C=C/[C@H]1OCCC[C@@H]1O[Si](C)(C)C(C)(C)C`, total growth inhibition (TGI) required 80 µM.

In the case of `CC(C)(C)[Si](C)(C)O[C@H]1CCCO[C@@H]1/C=C\CO`, the TGI is 23 µM.

The molecule `CC(C)(C)[Si](C)(C)O[C@H]1CCCO[C@@H]1CC=O` had a TGI of 82 µM.

Regarding `COC(=O)/C=C/C[C@H]1OCCC[C@@H]1O[Si](C)(C)C(C)(C)C`, net growth stopped (TGI) at 48 µM. This TGI lies about 1.7-fold lower than the previous one.

In turn, `COC(=O)/C=C\[C@H]1OCCC[C@@H]1O[Si](C)(C)C(C)(C)C` gave a TGI of 82 µM.

On to `CC(C)(C)[Si](C)(C)O[C@H]1CCCO[C@@H]1C/C=C/CO`, for which total growth inhibition (TGI) required 83 µM.

Another assay concerns HL-60. Briefly: Concentration required for 50% reduction of cellular net growth of HL60 human leukemia cells. The assay is classed as functional.
Settings: not given
In outline:
as §1
Molecule `COC(=O)/C=C/[C@H]1OCCC[C@@H]1O[Si](C)(C)C(C)(C)C` gave a GI50 of 22 µM.

`CC(C)(C)[Si](C)(C)O[C@H]1CCCO[C@@H]1CCO` had a GI50 of 46 µM.

`CC(C)(C)[Si](C)(C)O[C@H]1CCCO[C@@H]1/C=C/CO` gave a GI50 of 31 µM.

`CC(C)(C)[Si](C)(C)O[C@H]1CCCO[C@@H]1/C=C\CO` registered a GI50 of 26 µM.

For the molecule `CC(C)(C)[Si](C)(C)O[C@H]1CCCO[C@@H]1CC=O`, the GI50 is 40 µM.

In turn, `COC(=O)/C=C/C[C@H]1OCCC[C@@H]1O[Si](C)(C)C(C)(C)C` registered a GI50 of 22 µM.

Consider `CC(C)(C)[Si](C)(C)O[C@H]1CCCO[C@@H]1C/C=C/CO`, for which halving of growth (GI50) required 27 µM.

Another assay deals with MCF7S. Briefly: Concentration required for 50% reduction of cellular net growth of MCF-7 human breast cancer cells; na=no activity. The assay is classed as functional, cell-based.
Settings: not given
In outline:
as §2
`COC(=O)/C=C/C[C@H]1OCCC[C@@H]1OC(C)=O`: the GI50 entry is “inactive”.
